We go through ten compounds from ChEMBL document CHEMBL1145016, “Synthesis and antitumor activity of conjugates of muramyldipeptide or normuramyldipeptide with hydroxyacridine/acridone derivatives” (J Med Chem, 2003).

The test system of data set [1] is NCI-H460. As to the kind of experiment: Tested for cytotoxicity of compound against NCI-H460 (lung)cell line; Compound was active. The class given is functional, cell-based. Particulars: Homo sapiens.
The nature of data set [2]: Tested for cytotoxicity (lethal concentration) of compound, activity expressed as MID log LC50. In kind it is functional. A digest of the protocol:
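MID is the calculated mean of LC50 concentrations (M) across the cell line panel, where LC50 is the half-lethal concentration. It is reported as a log value.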

The subject of data set [3] is MCF7. As to the kind of experiment: Tested for cytotoxicity of compound against MCF-7 (breast) cell line; Compound was active. In kind it is functional, cell-based. Particulars: Homo sapiens.
Data set [4] has as its system SF-268. As to the kind of experiment: Tested for cytotoxicity of compound against SF-268 (CNS) cell line; Compound was active. Particulars: Homo sapiens. In kind it is functional, cell-based.
For data set [5], the system named is Mus musculus. As to the kind of experiment: Evaluated in vivo for percent growth delay in mice at 0.67 mg/kg for 12 days by intraperitoneal treatment on COLO 205 colon cell line. The class given is functional.
In data set [6] the test system is Mus musculus. Put plainly: Evaluated in vivo for percent growth delay in mice at 0.90 mg/kg for 7 days by intraperitoneal treatment on RXF-393 renal cell line. In kind it is functional. Particulars: dose 0.9 mg/kg.
Data set [7] concerns Mus musculus. As to the kind of experiment: Evaluated in vivo for percent of tumor weight in treated/control of mice at 0.67 mg/kg for 12 days by intraperitoneal treatment on COLO 205 colon cell line. In kind it is functional.
For data set [8], the system named is Mus musculus. Put plainly: Evaluated in vivo for percent of tumor weight in treated/control of mice at 1.00 mg/kg for 7 days by intraperitoneal treatment on AS283 lymphoma cell line. In kind it is functional.
Data set [9] relates to Mus musculus. Put plainly: Evaluated in vivo for toxic deaths of mice at 1.50 mg/kg for 10 days by intraperitoneal treatment on UACC-62 melanoma cell line. In kind it is toxicity, organism-based. On the set-up: dose 1.5 mg/kg, route intraperitoneal. Particulars: ip, 1.5 mg/kg, 240 h. The method, boiled down:
(§1)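 Nude mice carrying subcutaneous human tumor xenografts, tested at NCI Bethesda; compound given on the stated schedule, intraperitoneally (IP) or intravenously (IV). Three dose levels were tested, and the table reports only the optimal one. Toxic deaths are scored per treatment group alongside tumor weight end points.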

In data set [10] the test system is Mus musculus. Put plainly: Evaluated in vivo for percent growth delay in mice at 1.00 mg/kg for 7 days by intraperitoneal treatment on AS283 lymphoma cell line. The class given is functional.
In data set [11] the test system is Mus musculus. Put plainly: Evaluated in vivo for percent of tumor weight in treated/control of mice at 1.50 mg/kg for 10 days by intraperitoneal treatment on UACC-62 melanoma cell line. The class given is functional. Particulars: dose 1.5 mg/kg.
For data set [12], the system named is Mus musculus. As to the kind of experiment: Evaluated in vivo for percent growth delay in mice at 1.80 mg/kg for 24 (38) days by intravenous treatment on MDA-MB-435 breast cell line. In kind it is functional. Particulars: dose 1.8 mg/kg.
In data set [13] the test system is Mus musculus. Put plainly: Evaluated in vivo for percent of tumor weight in treated/control of mice at 0.90 mg/kg for 7 days by intraperitoneal treatment on RXF-393 renal cell line. The class given is functional. Particulars: dose 0.9 mg/kg.
Data set [14] in a line: Evaluated in vivo for subcutaneous score in hallow fiber assay. The class given is functional. The method, boiled down: (§2)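 NCI hollow fiber preliminary in vivo assay; scores recorded separately for intraperitoneal (ip) and subcutaneous (sc) fiber implantation sites, with an activity criterion applied (Y/N). Procedure detailed in prior work.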
Data set [15] has as its system Mus musculus. Put plainly: Evaluated in vivo for toxic deaths of mice at 0.67 mg/kg for 12 days by intraperitoneal treatment on COLO 205 colon cell line. The class given is toxicity, organism-based. Further details: dose 0.67 mg/kg, route intraperitoneal. Particulars: ip, 288 h. A digest of the protocol:
as §1

Data set [16] relates to Mus musculus. Put plainly: Evaluated in vivo for toxic deaths of mice at 0.90 mg/kg for 5 days by intraperitoneal treatment on HCT-15 colon cell line. The class given is toxicity, organism-based. On the set-up: dose 0.9 mg/kg, route intraperitoneal. Particulars: ip, 0.9 mg/kg, 120 h. A digest of the protocol: as §1
In data set [17] the test system is Mus musculus. Put plainly: Evaluated in vivo for toxic deaths of mice at 1.34 mg/kg for 7 days by intraperitoneal treatment on NCI-H460 non-small cell lung cell line. The class given is toxicity, organism-based. Particulars: ip, 168 h. Further details: dose 1.34 mg/kg, route intraperitoneal. A digest of the protocol:
as §1

For data set [18], the system named is Mus musculus. As to the kind of experiment: Evaluated in vivo for toxic deaths of mice at 0.90 mg/kg for 7 days by intraperitoneal treatment on RXF-393 renal cell line. The class given is toxicity, organism-based. Particulars: ip, 0.9 mg/kg, 168 h. Further details: dose 0.9 mg/kg, route intraperitoneal. A digest of the protocol:
as §1

Data set [19] concerns Mus musculus. As to the kind of experiment: Evaluated in vivo for toxic deaths of mice at 1.00 mg/kg for 7 days by intraperitoneal treatment on AS283 lymphoma cell line. The class given is toxicity, organism-based. On the set-up: dose 1 mg/kg, route intraperitoneal. Particulars: ip, 168 h. A digest of the protocol: as §1
The test system of data set [20] is Mus musculus. Put plainly: Evaluated in vivo for percent of tumor weight in treated/control of mice at 1.80 mg/kg for 24 (38) days by intravenous treatment on MDA-MB-435 breast cell line. Particulars: dose 1.8 mg/kg. The class given is functional.
Data set [21] deals with Mus musculus. As to the kind of experiment: Evaluated in vivo for percent of tumor weight in treated/control of mice at 1.34 mg/kg for 7 days by intraperitoneal treatment on NCI-H460 non-small cell lung cell line. The class given is functional.
Data set [22] has as its system Mus musculus. As to the kind of experiment: Evaluated in vivo for toxic deaths of mice at 1.80 mg/kg for 24 (38) days by intravenous treatment on MDA-MB-435 breast […] cell line. The class given is toxicity, organism-based. On the set-up: dose 1.8 mg/kg, route intravenous. Particulars: 1.8 mg/kg. A digest of the protocol: as §1
A short description of data set [23]: Evaluated in vivo for intraperitoneal + subcutaneous score in hallow fiber assay. In kind it is functional. A digest of the protocol:
as §2

Data set [24] has as its system Mus musculus. As to the kind of experiment: Evaluated in vivo for percent growth delay in mice at 1.50 mg/kg for 10 days by intraperitoneal treatment on UACC-62 melanoma cell line. In kind it is functional. Particulars: dose 1.5 mg/kg.
Data set [25] is described as follows: Evaluated in vivo for intraperitoneal score in hallow fiber assay. In kind it is functional. The method, boiled down:
as §2

The subject of data set [26] is Mus musculus. As to the kind of experiment: Evaluated in vivo for percent growth delay in mice at 0.90 mg/kg for 5 days by intraperitoneal treatment on HCT-15 colon cell line. Particulars: dose 0.9 mg/kg. The class given is functional.
The test system of data set [27] is Mus musculus. As to the kind of experiment: Evaluated in vivo for percent growth delay in mice at 1.34 mg/kg for 7 days by intraperitoneal treatment on NCI-H460 non-small cell lung cell line. The class given is functional.
Data set [28] relates to Mus musculus. As to the kind of experiment: Evaluated in vivo for percent of tumor weight in treated/control of mice at 0.90 mg/kg for 5 days by intraperitoneal treatment on HCT-15 colon cell line. In kind it is functional. Particulars: dose 0.9 mg/kg.
Data set [29] concerns MCF7. As to the kind of experiment: Tested for cytotoxicity of compound against MCF-7 (breast) cell line; IA means inactive. Particulars: Homo sapiens. The class given is functional, cell-based.
For data set [30], the system named is NCI-H460. Put plainly: Tested for cytotoxicity of compound against NCI-H460 (lung)cell line; IA means inactive. In kind it is functional, cell-based. Particulars: Homo sapiens.
Data set [31] relates to SF-268. Put plainly: Tested for cytotoxicity of compound against SF-268 (CNS) cell line; IA means inactive. Particulars: Homo sapiens. The class given is functional, cell-based.

Activity calls are given as the source filed them.

On to `CC(=O)N[C@@H]1[C@H](OCc2ccccc2)OC(CO)C(O)[C@H]1OCC(=O)N[C@H](C)C(=O)N[C@H](CCC(=O)OCCCNC(=O)c1cccc2c(=O)c3ccccc3[nH]c12)C(N)=O` (stereo partly specified), for which the Cytotoxicity result with NCI-H460 [1], in the data set on MCF7 [3] and with SF-268 [4] was “Active” throughout. In addition, the “MID log LC50” value in [2] was found to be 4.04 M.

Turning to `CC(=O)N[C@@H]1[C@H](OCc2ccccc2)OC(CO)C(O)[C@H]1OC(C)C(=O)N[C@H](C)C(=O)N[C@H](CCC(=O)OCCNc1c2ccccc2nc2cccc([N+](=O)[O-])c12)C(N)=O` (stereo partly specified), the “Growth delay (T-C/C)” value stood at 11% with Mus musculus [5]; 32% in the data set with Mus musculus [6]; 9% in the data set with Mus musculus [10]; 17% in the data set with Mus musculus [12]; 2% in the data set with Mus musculus [24]; 5% in the data set on Mus musculus [26]. Further, the “Growth delay (T-C/C)” value with Mus musculus [27] is listed as 21%. Further, the Tumor weight in the data set with Mus musculus [7] is recorded as 75%; in the data set on Mus musculus [8], 63%; in the data set with Mus musculus [11] it was 89%; with Mus musculus [13] it was 81%; in the data set with Mus musculus [20], 60%; in the data set with Mus musculus [21] it was 54%. For the same compound, the Tumor weight in the data set with Mus musculus [28] was found to be 79%. Also, the Toxic deaths with Mus musculus [9] was determined as 0; with Mus musculus [15], 0; in the data set with Mus musculus [16], 2; with Mus musculus [17], 1; in the data set on Mus musculus [18], 0; in the data set with Mus musculus [19], 0. The compound further came in with a Toxic deaths in the data set with Mus musculus [22] of 2. Besides, the results for the Score in data set [14], in [23] and in [25] were 8, 20 and 12, respectively. The “MID log LC50” value in data set [2] is listed as 6.85 M.

Consider `CC(=O)N[C@@H]1[C@H](OCc2ccccc2)OC(CO)C(O)[C@H]1OC(C)C(=O)N[C@@H](C(=O)N[C@H](CCC(=O)OCCNC(=O)c1cccc2c(=O)c3ccccc3[nH]c12)C(N)=O)C(C)C` (stereo partly specified), for which the IA result in the data set on MCF7 [29], with NCI-H460 [30] and in the data set with SF-268 [31] was “inactive” in each case.

`CC(=O)N[C@@H]1[C@H](OCc2ccccc2)OC(CO)C(O)[C@H]1OC(C)C(=O)N[C@H](C)C(=O)N[C@H](CCC(=O)OCCCNC(=O)c1cccc2cc3ccccc3nc12)C(N)=O` (stereo partly specified): the IA entry in the data set with MCF7 [29], in the data set with NCI-H460 [30] and in the data set on SF-268 [31] was “inactive” in each case.

`CC(=O)N[C@@H]1[C@H](OCc2ccccc2)OC(CO)C(O)[C@H]1OC(C)C(=O)N[C@H](C)C(=O)N[C@H](CCC(=O)OCCCCNC(=O)c1cccc2cc3ccccc3nc12)C(N)=O` (stereo partly specified): the IA entry in the data set with MCF7 [29], in the data set with NCI-H460 [30] and in the data set on SF-268 [31] was “inactive” in each case.

As to `CC(=O)N[C@@H]1[C@H](OCc2ccccc2)OC(CO)C(O)[C@H]1OCC(=O)N[C@H](C)C(=O)N[C@H](CCC(=O)OCCNC(=O)c1cccc2c(=O)c3ccccc3[nH]c12)C(N)=O` (stereo partly specified), the IA result with MCF7 [29], in the data set with NCI-H460 [30] and with SF-268 [31] was “inactive” in each case.

Take `CC(=O)N[C@@H]1[C@H](OCc2ccccc2)OC(CO)C(O)[C@H]1OC(C)C(=O)N[C@@H](C(=O)N[C@H](CCC(=O)OCCCNC(=O)c1cccc2cc3ccccc3nc12)C(N)=O)C(C)C` (stereo partly specified): the IA entry in the data set with MCF7 [29], in the data set on NCI-H460 [30] and in the data set with SF-268 [31] was “inactive” each time.

As to `O=[N+]([O-])c1cccc2nc3ccccc3c(NCCO)c12`, in data set [2], the “MID log LC50” value worked out at 5.9 M.

As to `CC(=O)N[C@@H]1[C@H](OCc2ccccc2)OC(CO)C(O)[C@H]1OC(C)C(=O)N[C@H](C)C(=O)N[C@H](CCC(=O)OCCNC(=O)c1cccc2cc3ccccc3nc12)C(N)=O` (stereo partly specified), the IA result in the data set with MCF7 [29], in the data set on NCI-H460 [30] and with SF-268 [31] was “inactive” throughout.

In the case of `CC(=O)N[C@@H]1[C@H](OCc2ccccc2)OC(CO)C(O)[C@H]1OCC(=O)N[C@H](C)C(=O)N[C@H](CCC(=O)OCCNC(=O)c1cccc2cc3ccccc3nc12)C(N)=O` (stereo partly specified), the IA entry in the data set with MCF7 [29], in the data set on NCI-H460 [30] and with SF-268 [31] was “inactive” throughout.
